From ChEMBL document CHEMBL4130442, “Design, synthesis and structure-activity relationship studies of a focused library of pyrimidine moiety with anti-proliferative and anti-metastasis activities in triple negative breast cancer” (Eur J Med Chem, 2017)
Activity calls are given as the source filed them. No cut-off for these calls is given here.

Key:
[1] = system: MDA-MB-231; experiment: Induction of autophagy in human MDA-MB-231 cells assessed as change in Beclin-1 protein level at 2.5 uM incubated for 24 hrs in presence of control siRNA by Western blot method relative to untreated control; assay type: functional
Summary of the method: (§1)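 MDA-MB-231 cells were exposed for 24 h. Adherent and floating cells were pooled and lysed for 1 h at 4 °C in 50 mM Hepes pH 7.4 with 1% Triton X-100, orthovanadate, NaF, EDTA, PMSF, aprotinin and leupeptin. After 12,000 rpm clearing, equal protein was run on 10-15% SDS-PAGE and blotted to PVDF. Detection used HRP-ECL, with β-actin as loading control and densitometric quantification.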

[2] = system: MDA-MB-231; experiment: Effect on total mTOR protein level in human MDA-MB-231 cells at 5 uM incubated for 24 hrs by Western blot relative to untreated control; assay type: ADME, cell-based; conditions: mda-mb-231, 24 h; summary of the method: as §1
[3] = system: MDA-MB-231; experiment: Induction of autophagy in human MDA-MB-231 cells co-transfected with GFP-mRFP-LC3 assessed as increase in LC3 puncta aggregation at 2.5 uM by fluorescence micrsocpy; assay type: functional, cell-based
Summary of the method: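 Cells were transfected with a GFP/mRFP-LC3 plasmid and incubated with 2.5 μM compound. GFP-LC3 puncta were then observed by fluorescence microscopy.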

[4] = target: T1, Platelet-derived growth factor receptor beta (Homo sapiens, UniProt P09619); experiment: Inhibition of PDGFRbeta in human MDA-MB-231 cells assessed as mTOR Ser2448 phosphorylation level at 2.5 uM incubated for 24 hrs in absence of PDGFRbeta siRNA by Western blot relative to untreated control; assay type: cell-based
T1 sequence (P09619 whole entry): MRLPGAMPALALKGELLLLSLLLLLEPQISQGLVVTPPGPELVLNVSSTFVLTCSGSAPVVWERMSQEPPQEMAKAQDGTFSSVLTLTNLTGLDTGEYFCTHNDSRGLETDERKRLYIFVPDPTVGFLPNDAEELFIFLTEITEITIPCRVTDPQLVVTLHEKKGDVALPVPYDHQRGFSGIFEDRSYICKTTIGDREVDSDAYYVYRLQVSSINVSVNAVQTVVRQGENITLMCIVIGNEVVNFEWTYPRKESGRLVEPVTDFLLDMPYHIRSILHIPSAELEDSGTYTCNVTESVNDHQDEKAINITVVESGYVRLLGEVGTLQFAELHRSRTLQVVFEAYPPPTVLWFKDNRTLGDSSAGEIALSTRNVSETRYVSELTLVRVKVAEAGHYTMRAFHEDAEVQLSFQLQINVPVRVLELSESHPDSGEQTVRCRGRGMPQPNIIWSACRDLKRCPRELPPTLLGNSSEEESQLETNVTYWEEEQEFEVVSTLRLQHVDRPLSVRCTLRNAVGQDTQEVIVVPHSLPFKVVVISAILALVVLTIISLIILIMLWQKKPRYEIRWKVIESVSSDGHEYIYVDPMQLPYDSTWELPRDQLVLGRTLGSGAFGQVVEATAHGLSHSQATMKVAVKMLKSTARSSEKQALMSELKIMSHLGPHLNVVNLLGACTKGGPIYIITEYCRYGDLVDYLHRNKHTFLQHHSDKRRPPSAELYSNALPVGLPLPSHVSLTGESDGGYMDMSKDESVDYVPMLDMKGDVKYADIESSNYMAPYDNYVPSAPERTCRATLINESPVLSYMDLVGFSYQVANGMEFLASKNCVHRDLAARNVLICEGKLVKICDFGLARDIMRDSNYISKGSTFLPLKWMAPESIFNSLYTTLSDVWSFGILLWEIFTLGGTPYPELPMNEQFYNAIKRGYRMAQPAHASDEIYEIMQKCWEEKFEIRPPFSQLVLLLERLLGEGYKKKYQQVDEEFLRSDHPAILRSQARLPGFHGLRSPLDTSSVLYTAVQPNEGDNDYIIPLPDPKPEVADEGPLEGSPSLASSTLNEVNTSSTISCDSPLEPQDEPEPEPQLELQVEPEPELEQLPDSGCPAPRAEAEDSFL
Summary of the method: (§2)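 Cells were transfected with control or PDGFR-β siRNA, then treated with 2.5 μM compound for 24 h. PDGFR-β-AKT-ULK1 pathway phospho-proteins were assessed by western blot: lysis in Hepes pH 7.4 / Triton buffer, 10-15% SDS-PAGE, PVDF, ECL detection, β-actin as loading control.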

[5] = system: MDA-MB-231; experiment: Induction of apoptosis in human MDA-MB-231 cells assessed as change in cleaved caspase-3 protein level at 5 uM incubated for 24 hrs by Western blot method relative to untreated control; assay type: functional; summary of the method: as §1
[6] = target: T1, Platelet-derived growth factor receptor beta; experiment: Inhibition of PDGFRbeta in human MDA-MB-231 cells assessed as ULK Ser317 phosphorylation level at 2.5 uM incubated for 24 hrs by Western blot relative to untreated control; assay type: cell-based
Summary of the method: (§3)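 Cells were treated 24 h at several concentrations. Pooled adherent and floating cells were lysed in Hepes 50 mM pH 7.4 / 1% Triton X-100 buffer with vanadate, NaF, EDTA, PMSF, aprotinin and leupeptin. Equal protein was run on 10-15% SDS-PAGE and blotted to PVDF. PDGFR-β-AKT-ULK1 pathway phospho-proteins were probed and detected by ECL, with β-actin as loading control.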

[7] = system: MDA-MB-231; experiment: Induction of autophagy in human MDA-MB-231 cells assessed as change in LC3-2 protein level at 2.5 uM incubated for 24 hrs by Western blot method relative to untreated control; assay type: functional
Summary of the method: (§4)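 MDA-MB-231 cells (ATCC; DMEM, 10% FBS, 5% CO2) were treated 24 h over a concentration series. Adherent and floating cells were pooled and lysed 1 h at 4 °C (50 mM Hepes pH 7.4, 1% Triton X-100, phosphatase/protease inhibitors). Equal protein was run on 10-15% SDS-PAGE, transferred to PVDF, probed for Beclin-1, p62 and LC3 with HRP/ECL detection, and normalised to β-actin.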

[8] = target: Dual specificity mitogen-activated protein kinase kinase; MEK1/2 (Homo sapiens) (UniProt P36507+Q02750); experiment: Inhibition of MEK1/2 in human MDA-MB-231 cells assessed as MEK1/2 Ser217/221 phosphorylation level at 10 uM incubated for 24 hrs in presence of PDGFRbeta siRNA by Western blot relative to untreated control; assay type: cell-based
Chain of Dual specificity mitogen-activated protein kinase kinase; MEK1/2 (Homo sapiens) (P36507 whole entry, looked up): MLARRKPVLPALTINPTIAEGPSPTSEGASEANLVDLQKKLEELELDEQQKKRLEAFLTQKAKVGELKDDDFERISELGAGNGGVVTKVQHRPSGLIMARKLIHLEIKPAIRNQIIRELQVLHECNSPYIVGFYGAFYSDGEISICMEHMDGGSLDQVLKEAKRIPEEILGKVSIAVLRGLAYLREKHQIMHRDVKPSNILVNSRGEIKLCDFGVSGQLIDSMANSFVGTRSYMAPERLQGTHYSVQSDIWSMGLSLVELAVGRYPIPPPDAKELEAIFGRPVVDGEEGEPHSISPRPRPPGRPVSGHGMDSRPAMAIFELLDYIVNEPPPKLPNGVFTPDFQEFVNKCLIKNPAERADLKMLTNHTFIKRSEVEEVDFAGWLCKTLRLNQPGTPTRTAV
Chain of Dual specificity mitogen-activated protein kinase kinase; MEK1/2 (Homo sapiens) (Q02750 whole entry, looked up): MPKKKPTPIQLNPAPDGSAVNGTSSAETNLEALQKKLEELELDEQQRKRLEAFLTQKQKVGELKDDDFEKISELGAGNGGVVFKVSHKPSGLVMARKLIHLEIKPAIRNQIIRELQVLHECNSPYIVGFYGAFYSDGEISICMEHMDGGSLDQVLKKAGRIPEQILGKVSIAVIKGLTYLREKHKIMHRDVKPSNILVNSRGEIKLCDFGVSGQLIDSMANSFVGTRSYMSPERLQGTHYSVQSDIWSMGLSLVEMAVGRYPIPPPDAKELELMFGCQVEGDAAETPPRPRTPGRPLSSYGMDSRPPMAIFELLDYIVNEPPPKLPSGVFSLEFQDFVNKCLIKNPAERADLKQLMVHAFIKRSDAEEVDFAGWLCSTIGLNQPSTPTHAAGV

[9] = system: MDA-MB-231; experiment: Activation of ERK in human MDA-MB-231 cells assessed as ERK phosphorylation level at 2.5 to 10 uM incubated for 24 hrs by immunofluorescence assay; assay type: cell-based
Summary of the method: (§5)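 MDA-MB-231 cells (ATCC; DMEM, 10% FBS, 5% CO2) were treated, blocked in PBS with 1.5% goat serum, then given p-ERK antibody (1:200 in PBS with 1% BSA) overnight at 4 °C. TRITC-labelled secondary antibody followed for 1 h at room temperature. Nuclear fluorescence was read by microscopy.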

[10] = target: T1, Platelet-derived growth factor receptor beta; experiment: Inhibition of PDGFRbeta in human MDA-MB-231 cells assessed as Akt Thr305 phosphorylation level at 2.5 uM incubated for 24 hrs by Western blot relative to untreated control; assay type: cell-based; summary of the method: as §3
[11] = system: MDA-MB-231; experiment: Activation of ERK in human MDA-MB-231 cells assessed as ERK Thr202/Tyr204 phosphorylation level at 2.5 to 10 uM incubated for 24 hrs by immunocytochemistry; assay type: cell-based; summary of the method: as §5
[12] = system: MDA-MB-231; experiment: Induction of autophagy in human MDA-MB-231 cells assessed as change in Beclin-1 protein level at 5 uM incubated for 24 hrs by Western blot method relative to untreated control; assay type: functional; summary of the method: as §4
[13] = system: MDA-MB-231; experiment: Effect on total Akt protein level in human MDA-MB-231 cells at 2.5 uM incubated for 24 hrs in presence of control siRNA by Western blot relative to untreated control; assay type: ADME, cell-based; conditions: mda-mb-231, 24 h; summary of the method: as §1
[14] = system: MDA-MB-231; experiment: Effect on total Ras protein level in human MDA-MB-231 cells at 5 uM incubated for 24 hrs by Western blot relative to untreated control; conditions: mda-mb-231, 24 h
[15] = system: MDA-MB-468; experiment: Antiproliferative activity against human MDA-MB-468 cells incubated for 24 hrs by MTT assay; assay type: functional, cell-based; conditions: MDA-MB-468, 24 h
[16] = system: MDA-MB-231; experiment: Inhibition of cell migration in human MDA-MB-231 cells at 2.5 to 10 uM incubated for 24 hrs by scratch wound healing assay; assay type: functional, cell-based
Summary of the method: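 Cells were grown to confluence and the monolayer was scratched with a longitudinally cut 10 μL tip. Cells were treated with 2.5, 5.0 or 10 μM compound for 24 h and wound closure was viewed by phase-contrast microscopy.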

[17] = target: T1, Platelet-derived growth factor receptor beta; experiment: Inhibition of PDGFRbeta in human MDA-MB-231 cells assessed as ULK Ser317 phosphorylation level at 2.5 uM incubated for 24 hrs in absence of PDGFRbeta siRNA by Western blot relative to untreated control; assay type: cell-based; summary of the method: as §2
[18] = system: MDA-MB-231; experiment: Effect on total ULK1 protein level in human MDA-MB-231 cells at 10 uM incubated for 24 hrs by Western blot relative to untreated control; assay type: ADME, cell-based; conditions: mda-mb-231, 24 h; summary of the method: as §1
[19] = system: MDA-MB-231; experiment: Induction of autophagy in human MDA-MB-231 cells assessed as change in p62 protein level at 2.5 uM incubated for 24 hrs by Western blot method relative to untreated control; assay type: functional; summary of the method: as §1
[20] = target: T1, Platelet-derived growth factor receptor beta; experiment: Inhibition of PDGFRbeta in human MDA-MB-231 cells assessed as C-Raf Ser338 phosphorylation level at 10 uM incubated for 24 hrs in presence of PDGFRbeta siRNA by Western blot relative to untreated control; assay type: cell-based
[21] = system: MDA-MB-231; experiment: Effect on total PDGFRbeta protein level in human MDA-MB-231 cells at 5 uM incubated for 24 hrs by Western blot relative to untreated control; assay type: ADME, cell-based; conditions: mda-mb-231, 24 h; summary of the method: as §1
[22] = target: T1, Platelet-derived growth factor receptor beta; experiment: Inhibition of PDGFRbeta in human MDA-MB-231 cells assessed as ULK Ser555 phosphorylation level at 2.5 uM incubated for 24 hrs by Western blot relative to untreated control; assay type: cell-based; summary of the method: as §3

In the case of `COc1cccc(Nc2cc(N3CCN(C(=O)Nc4ccc(C(F)(F)F)cc4)CC3)ncn2)c1`, the “fold change (FC)” value [1] is reported as 3.54, the “fold change (FC)” value [2] is reported as 0.31 and the Activity [3] is reported as “Active”. The fold change (FC) [4] was 0.21, the “fold change (FC)” value [5] was 0.88 and the fold change (FC) [6] was 1.5. For the same compound, the “fold change (FC)” value [7] was 2.5, the fold change (FC) [8] was 1.01 and the Activity [9] was “Active”. The fold change (FC) [10] was 0.95, the Activity [11] was “Active” and the “fold change (FC)” value [12] was 2.8. For the same compound, the “fold change (FC)” value [13] was 0.86, the “fold change (FC)” value [14] was 1.35 and the IC50 [15] was 3.19 µM. The inhibition [16] was “Active”, the fold change (FC) [17] was 3.67 and the “fold change (FC)” value [18] was 0.99. The “fold change (FC)” value [19] was 0.78, the fold change (FC) [20] was 0.66 and the “fold change (FC)” value [21] was 1.1. It also gave a fold change (FC) [22] of 4.5.
